This is a sample that favours compounds with a hit; in the whole collection about 10% have one here.
Lmaj promast: reduces viability of Leishmania major promastigotes | inhibition, % at 10 µM | actives 9% (n = 200,000) | resazurin fluorescence viability; in the data active = inhibition above about 50%;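 also: promastigotes grown with compound for 44 hours at 28 °C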
PMI act hi M6P: increases human PMI activity with near-saturating mannose 6-phosphate; P34949; coupled PMI enzyme assay, resazurin fluorescence, 20 min; stronger effect = higher value; 1 = untreated enzyme, 0 = substrate-free blank; activation factor at 20 µM; actives 0.34% (n = 190,000); AID 1216;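 active = activation factor of 2 or more at 20 µM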
Target sequence (P34949 whole entry, looked up): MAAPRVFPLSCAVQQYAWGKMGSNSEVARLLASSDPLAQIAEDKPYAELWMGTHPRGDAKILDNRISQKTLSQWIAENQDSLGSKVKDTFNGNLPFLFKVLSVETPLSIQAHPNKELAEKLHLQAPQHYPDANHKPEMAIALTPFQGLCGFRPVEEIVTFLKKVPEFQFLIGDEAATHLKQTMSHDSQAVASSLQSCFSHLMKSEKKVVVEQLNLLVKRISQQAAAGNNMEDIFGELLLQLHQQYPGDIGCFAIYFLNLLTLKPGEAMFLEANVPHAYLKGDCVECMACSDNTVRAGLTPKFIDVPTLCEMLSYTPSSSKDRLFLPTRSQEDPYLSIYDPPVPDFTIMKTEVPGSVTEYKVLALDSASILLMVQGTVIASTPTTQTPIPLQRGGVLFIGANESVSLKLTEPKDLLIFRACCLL
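Test system: human PMI in coupled enzyme assay; Input: PMI at 15 ng/mL final; Medium: HEPES buffer, pH 7.4; Schedule: 20 min incubation at room temperature; Technique: resorufin fluorescence at Ex 544/Em 590 nm; Compound: 20 µM single dose; Probe or stimulus: Near-saturating mannose-6-phosphate, 1.0 mM.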
PMI activator: activators of human phosphomannose isomerase; AID 1214; actives 0.005% (n = 190,000); activation factor at 20 µM; purified human PMI, coupled resazurin fluorescence, 20 min; stronger effect = higher value; 1 = vehicle control, 0 substrate-free wells;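 active = activation factor of 2 or more at 20 µM, relative to plate controls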
Diaph act CS: activates diaphorase or chemically reduces, flagging diaphorase assay artifacts; Diaphorase/resazurin coupled assay, resorufin fluorescence, 16 min; stronger effect = higher value; 1 = vehicle wells, 0 = NADH-free wells; activation factor at 20 µM; actives 0.005% (n = 190,000); AID 1229;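 active = diaphorase activity raised at least twofold by the compound at 20 µM; inactive = activation factor below 2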
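Assay system: Purified diaphorase enzyme from Clostridium kluyveri | Amount: Enzyme 0.07 U/mL final | Dosing: Compound 20 µM once, DMSO 1% | Timing: 16 min reaction at room temperature | Detection: Fluorescence, excitation 544 nm and emission 590 nm | Evaluation: Higher resorufin formation from activation or reduction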
WT yeast gro inh: growth inhibition of WT yeast, mitochondrial fusion screen; mitochondrial fusion phenotypic screen, WT strain; actives 2.1% (n = 190,000); inhibition, % at 10 µM; in the data active = inhibition above about 58%; tested in S. cerevisiae
L major 1uM: blocks Leishmania major promastigote growth at 1 uM, repeat screen; shares compounds with Lmaj promast; L. major promastigote growth, resazurin fluorescence, 48 h; inhibition, % at 1 µM; actives 13% (n = 1,100); AID 1258;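 active = inhibition above about 50% in both repeat tests, limit read from the data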
Hits are given with their value.

Cc1cccc(NC(=O)C2SC(=Nc3c(C)cccc3C)C(C(=O)N3CCOCC3)=C2N)c1 (stereo not given) was read as Lmaj promast inactive, PMI act hi M6P inactive, PMI activator inactive, Diaph act CS inactive and WT yeast gro inh inactive.
CCn1cc(CNCc2cn(C)nc2-c2ccc(C3CCCCC3)cc2)cn1 was read as Lmaj promast 95, PMI act hi M6P inactive, PMI activator inactive, Diaph act CS inactive, WT yeast gro inh inactive and L major 1uM inactive.
For CCOc1ccc(CSC2=NCCN2)cc1Cl the results were Lmaj promast inactive, PMI act hi M6P inactive, PMI activator inactive, Diaph act CS inactive and WT yeast gro inh inactive.
`CCCCNC(=O)CSc1nc2cc3c(cc2c(=O)n1CCCC(=O)NCCc1ccc(OC)c(OC)c1)OCO3` gave Lmaj promast inactive, PMI act hi M6P inactive, PMI activator inactive, Diaph act CS inactive and WT yeast gro inh inactive.
For Cc1ccc(C(=O)Nc2ccc3cn[nH]c3c2)cc1S(=O)(=O)N1CCCCC1 the results were Lmaj promast 50.3, PMI act hi M6P inactive, PMI activator inactive, Diaph act CS inactive and WT yeast gro inh inactive.
CC(C)C(NS(=O)(=O)c1cccc2nsnc12)C(=O)Nc1nc2ccc(Cl)cc2s1 (stereo not given) was read as Lmaj promast 90, PMI act hi M6P inactive, PMI activator inactive, Diaph act CS inactive, WT yeast gro inh 62 and L major 1uM inactive.
`CCc1ccc(-n2c(SCc3c(C)noc3C)nnc2-c2ccncc2)cc1` gave Lmaj promast 72, PMI act hi M6P inactive, PMI activator inactive, Diaph act CS inactive and WT yeast gro inh inactive.
Screening Cc1ncc([N+](=O)[O-])n1Cc1cccc(F)c1 returned Lmaj promast 85, PMI act hi M6P inactive, PMI activator inactive, Diaph act CS inactive and WT yeast gro inh inactive.
Screening Cc1ccc2nc(C)cc(NCCO)c2c1 returned Lmaj promast inactive, PMI act hi M6P inactive, PMI activator inactive, Diaph act CS inactive and WT yeast gro inh inactive.
`CCNc1nc(SCCOc2ccc(C)cc2)nc(N(C)C)n1` gave Lmaj promast inactive, PMI act hi M6P inactive, PMI activator inactive, Diaph act CS inactive and WT yeast gro inh inactive.
Cn1nccc1C(=O)Nc1ccn(C23CC4CC(CC(C4)C2)C3)n1 was read as Lmaj promast 52.9, PMI act hi M6P inactive, PMI activator inactive, Diaph act CS inactive and WT yeast gro inh inactive.
FC(F)(F)C(Oc1nc(Nc2ccc(Cl)cc2)nc(N2CCOCC2)n1)C(F)(F)F was read as Lmaj promast inactive, PMI act hi M6P inactive, PMI activator inactive, Diaph act CS inactive and WT yeast gro inh inactive.
Cc1nc(Oc2ccccc2)c2ccccc2n1 was read as Lmaj promast 57, PMI act hi M6P inactive, PMI activator inactive, Diaph act CS inactive, WT yeast gro inh inactive and L major 1uM inactive.
Screening CCOC(=O)Nc1ccc(=O)n(Cc2c(Cl)cccc2Cl)c1 returned Lmaj promast inactive, PMI act hi M6P inactive, PMI activator inactive, Diaph act CS inactive and WT yeast gro inh inactive.
`O=C(CSc1ncccc1C(=O)O)c1ccc2ccccc2c1` gave Lmaj promast inactive, PMI act hi M6P inactive, PMI activator inactive, Diaph act CS inactive and WT yeast gro inh inactive.
For CCN(CC(O)Cn1c2ccccc2c2ccccc21)S(=O)(=O)c1ccc(C)cc1 (stereo not given) the results were Lmaj promast 100, PMI act hi M6P inactive, PMI activator inactive, Diaph act CS inactive, WT yeast gro inh inactive and L major 1uM inactive.
For CCOc1ccc(Br)cc1/C(C)=N\NC1=NCCN1 the results were Lmaj promast 95, PMI act hi M6P inactive, PMI activator inactive, Diaph act CS inactive and WT yeast gro inh inactive.
CC1Cc2cc(-c3csc(NC(=O)Cc4ccccc4)n3)ccc2N1S(C)(=O)=O (stereo not given) was read as Lmaj promast inactive, PMI act hi M6P inactive, PMI activator inactive, Diaph act CS inactive and WT yeast gro inh inactive.
CCn1c(CNc2ccc(Cl)cc2)nnc1SCC#N was read as Lmaj promast inactive and WT yeast gro inh inactive.
Screening Cc1nn(-c2nc3ccccc3n2Cc2ccccc2)c2c1C(=O)CC(C)(C)C2 returned Lmaj promast inactive, PMI act hi M6P inactive, PMI activator inactive, Diaph act CS inactive and WT yeast gro inh inactive.
For CCCCCc1ccc(OCCCC[n+]2ccc(C)cc2)c(CCCCC)c1 the results were Lmaj promast 100.3, PMI act hi M6P inactive, PMI activator inactive, Diaph act CS inactive and WT yeast gro inh 97.9.
Cc1ccc(-c2cn3cccnc3n2)cc1NC(=O)c1cccs1 was read as Lmaj promast inactive, PMI act hi M6P inactive, PMI activator inactive, Diaph act CS inactive and WT yeast gro inh inactive.
`CCC(Sc1nc2cc(OC)c(OC)cc2c(=O)n1CCc1ccc(OC)c(OC)c1)C(=O)NCCOC` (stereo not given) gave Lmaj promast 80, PMI act hi M6P inactive, PMI activator inactive, Diaph act CS inactive and WT yeast gro inh inactive.
`Cc1ccc(C)c(/C=N/n2cc(-c3ccccc3)[nH]c2=S)c1` gave Lmaj promast inactive, PMI act hi M6P inactive, PMI activator inactive, Diaph act CS inactive and WT yeast gro inh 71.
For Cc1ccc(S(=O)(=O)ON2C(=O)c3cccc4cccc(c34)C2=O)cc1 the results were Lmaj promast inactive, PMI act hi M6P inactive, PMI activator inactive, Diaph act CS inactive and WT yeast gro inh inactive.
`O=S(=O)(NCC(c1cccnc1)N1CCN(c2ccccc2F)CC1)c1cccs1` (stereo not given) gave Lmaj promast 78, PMI act hi M6P inactive, PMI activator inactive, Diaph act CS inactive and WT yeast gro inh inactive.
For Cc1ccc(-c2cc(C(F)F)n3ncc(C(=O)N4CCN(c5cccc(C)c5C)CC4)c3n2)cc1 the results were Lmaj promast 57.5, PMI act hi M6P inactive, PMI activator inactive, Diaph act CS inactive and WT yeast gro inh inactive.
O=C(O)c1cc2c(s1)-c1ccccc1CC2 was read as Lmaj promast 53, PMI act hi M6P inactive, PMI activator inactive, Diaph act CS inactive, WT yeast gro inh inactive and L major 1uM inactive.
Screening Cc1cccc(NC(=O)Nc2cc(C)cc(C)n2)c1 returned Lmaj promast inactive, PMI act hi M6P inactive, PMI activator inactive, Diaph act CS inactive and WT yeast gro inh inactive.
